Test results taken from ChEMBL document CHEMBL4118256, “Second Generation of Mannich Base-Type Derivatives with in Vivo Activity against Trypanosoma cruzi” (J Med Chem, 2018).
Activity calls are given as the source filed them. The calls are words filed in the database; no cut-off is given here.

What was measured:
[1] = tested on: Trypanosoma cruzi; assay: Antitrypanosomal activity against Trypanosoma cruzi MHOM/Pe/2011/Arequipa DTU 5 trypamastigotes infected in Balb/c mouse assessed as reduction in splenomegaly at 20 mg/kg, po once daily for 5 consecutive days starting from day 75 post infection measured on day 127 post infection relative to control; type: functional, organism-based
[2] = tested on: Mus musculus; assay: (§1) Cardiotoxicity in Balb/c mouse infected with Trypanosoma cruzi MHOM/Pe/2011/Arequipa DTU 5 trypamastigotes assessed as change in ratio of creatine kinase in muscle to brain at 20 mg/kg, po once daily for 5 consecutive days starting from day 10 post infection measured on day 16 post infection by biochemical analysis relative to control; type: toxicity, organism-based; conditions: in vivo
Summary of the method: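 Serum clinical chemistry in Arequipa-infected female BALB/c mice. Oral 20 mg·kg-1 per day for 5 days, started day 10 or day 75 pi. Samples taken at day 16 pi or day 81 pi, and on necropsy day. Markers: CK-MB and LDH (U/L), AST, ALT and alkaline phosphatase (U/L), total bilirubin. Results scored relative to infected untreated controls; uninfected reference n = 15.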

[3] = tested on: Mus musculus; assay: (§2) Nephrotoxicity in Balb/c mouse infected with Trypanosoma cruzi MHOM/Pe/2011/Arequipa DTU 5 trypamastigotes assessed as decrease in uric acid level in serum at 20 mg/kg, po once daily for 5 consecutive days starting from day 75 post infection measured on day 127 post infection by biochemical analysis relative to control; type: toxicity, organism-based; parameters: scale not given: the % may be the effect or the level left; conditions: in vivo
[4] = tested on: Mus musculus; assay: as §2, with “Hepatotoxicity” for “Nephrotoxicity”, “increase” for “decrease”, “ratio of serum AST to GOT” for “uric acid”, “level” for “level in serum”; type: toxicity, organism-based; conditions: in vivo
[5] = tested on: Mus musculus; assay: as §2, with “10” for “75”, “16” for “127”; type: toxicity, organism-based; parameters: scale not given: the % may be the effect or the level left; conditions: in vivo
[6] = tested on: Mus musculus; assay: as §2, with “as change” for “as decrease”, “at […]” for “at 20”; type: toxicity, organism-based; conditions: in vivo
[7] = tested on: Trypanosoma cruzi; assay: Antitrypanosomal activity against Trypanosoma cruzi MHOM/Pe/2011/Arequipa DTU 5 epimastigotes assessed as effect on parasite glycolytic pathway by measuring ethanol excretion at IC25 after 72 hrs by 1H NMR method; type: functional, organism-based
Summary of the method: (§3)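 Arequipa epimastigotes exposed at IC25 for 72 h alongside an untreated control. Excreted catabolites were analysed by 1H NMR, and each peak is reported as % variation versus the control. Three separate determinations.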

[8] = tested on: Trypanosoma cruzi; assay: Antitrypanosomal activity against Trypanosoma cruzi MHOM/Pe/2011/Arequipa DTU 5 epimastigotes assessed as effect on parasite glycolytic pathway by measuring increase in succinate excretion at IC25 after 72 hrs by 1H NMR method relative to control; type: functional; summary of the method: as §3
[9] = tested on: Mus musculus; assay: as §2, with “Hepatotoxicity in” for “Nephrotoxicity in”, “in ratio of serum ALT to GPT” for “in uric acid”, “level” for “level in serum”, “at […]” for “at 20”; type: toxicity, organism-based; parameters: scale not given: the % may be the effect or the level left; conditions: in vivo
[10] = tested on: Mus musculus; assay: as §2, with “in urea” for “in uric acid”, “at […]” for “at 20”, “day 81” for “day 127”; type: toxicity, organism-based; parameters: scale not given: the % may be the effect or the level left; conditions: in vivo
[11] = tested on: Mus musculus; assay: as §2, with “Hepatotoxicity in” for “Nephrotoxicity in”, “in ratio of serum ALT to GPT” for “in uric acid”, “level” for “level in serum”, “at […]” for “at 20”, “day 81” for “day 127”; type: toxicity, organism-based; parameters: scale not given: the % may be the effect or the level left; conditions: in vivo
[12] = tested on: Mus musculus; assay: as §2, with “Hepatotoxicity in” for “Nephrotoxicity in”, “in ratio of serum AST to GOT” for “in uric acid”, “level” for “level in serum”, “at […]” for “at 20”, “day 81” for “day 127”; type: toxicity, organism-based; parameters: scale not given: the % may be the effect or the level left; conditions: in vivo
[13] = tested on: Mus musculus; assay: as §2, with “Hepatotoxicity in” for “Nephrotoxicity in”, “in total bilirubin” for “in uric acid”, “level” for “level in serum”, “at […]” for “at 20”, “day 81” for “day 127”; type: toxicity, organism-based; parameters: scale not given: the % may be the effect or the level left; conditions: in vivo
[14] = tested on: Mus musculus; assay: as §2, with “as change” for “as decrease”, “in urea” for “in uric acid”, “at […]” for “at 20”, “day 10” for “day 75”; type: toxicity, organism-based; conditions: in vivo
[15] = tested on: Trypanosoma cruzi; assay: Antitrypanosomal activity against Trypanosoma cruzi MHOM/Pe/2011/Arequipa DTU 5 epimastigotes assessed as effect on parasite glycolytic pathway by measuring acetate excretion at IC25 after 72 hrs by 1H NMR method; type: functional, organism-based; summary of the method: as §3
[16] = tested on: Trypanosoma cruzi; assay: Antitrypanosomal activity against Trypanosoma cruzi MHOM/Pe/2011/Arequipa DTU 5 epimastigotes assessed as effect on parasite glycolytic pathway by measuring D-lactate excretion at IC25 after 72 hrs by 1H NMR method; type: functional, organism-based; summary of the method: as §3
[17] = tested on: Mus musculus; assay: as §2, with “Hepatotoxicity in” for “Nephrotoxicity in”, “in ratio of serum AST to GOT” for “in uric acid”, “level” for “level in serum”, “at […]” for “at 20”; type: toxicity, organism-based; parameters: scale not given: the % may be the effect or the level left; conditions: in vivo
[18] = tested on: Mus musculus; assay: as §2, with “in urea” for “in uric acid”, “at […]” for “at 20”, “day 10” for “day 75”, “day 16” for “day 127”; type: toxicity, organism-based; parameters: scale not given: the % may be the effect or the level left; conditions: in vivo
[19] = tested on: Mus musculus; assay: (§4) Hepatotoxicity in Balb/c mouse infected with Trypanosoma cruzi MHOM/Pe/2011/Arequipa DTU 5 trypamastigotes assessed as decrease in alkaline phosphatase level at […], po once daily for 5 consecutive days starting from day 10 post infection measured on day 16 post infection by biochemical analysis relative to control; type: toxicity, organism-based; parameters: scale not given: the % may be the effect or the level left; conditions: in vivo
[20] = tested on: Mus musculus; assay: as §4, with “ratio of serum AST to GOT” for “alkaline phosphatase”, “127” for “16”; type: toxicity, organism-based; parameters: scale not given: the % may be the effect or the level left; conditions: in vivo
[21] = tested on: Mus musculus; assay: as §4, with “ratio of serum AST to GOT” for “alkaline phosphatase”; type: toxicity, organism-based; parameters: scale not given: the % may be the effect or the level left; conditions: in vivo
[22] = tested on: Trypanosoma cruzi; assay: Antitrypanosomal activity against Trypanosoma cruzi MHOM/Pe/2011/Arequipa DTU 5 epimastigotes assessed as effect on parasite glycolytic pathway by measuring L-alanine excretion at IC25 after 72 hrs by 1H NMR method; type: functional, organism-based; summary of the method: as §3
[23] = tested on: Mus musculus; assay: as §2, with “as change” for “as decrease”, “at […]” for “at 20”, “day 10” for “day 75”; type: toxicity, organism-based; conditions: in vivo
[24] = tested on: Mus musculus; assay: as §2, with “at […]” for “at 20”, “day 81” for “day 127”; type: toxicity, organism-based; parameters: scale not given: the % may be the effect or the level left; conditions: in vivo
[25] = tested on: Mus musculus; assay: as §4, with “ratio of serum ALT to GPT” for “alkaline phosphatase”; type: toxicity, organism-based; parameters: scale not given: the % may be the effect or the level left; conditions: in vivo
[26] = tested on: Mus musculus; assay: as §1, with “at 100” for “at 20”; type: toxicity, organism-based; conditions: in vivo
[27] = tested on: Mus musculus; assay: as §4, with “increase” for “decrease”, “ratio of serum AST to GOT” for “alkaline phosphatase”, “127” for “16”; type: toxicity, organism-based; conditions: in vivo
[28] = tested on: Mus musculus; assay: as §4, with “Cardiotoxicity” for “Hepatotoxicity”, “change” for “decrease”, “serum LDH” for “alkaline phosphatase”; type: toxicity, organism-based; conditions: in vivo
[29] = tested on: Trypanosoma cruzi; assay: Antitrypanosomal activity against Trypanosoma cruzi MHOM/Pe/2011/Arequipa DTU 5 trypamastigotes infected in Balb/c mouse assessed as reduction in parasitaemia reactivation at 100 mg/kg, po pretreated once daily for 5 consecutive days starting from day 75 post infection followed by cyclophosphamide-induced immunosuppression on day 100 post infection every 4 days for a maximum of 3 doses measured up to 1 week post immunosuppression by Neubauer chamber method; type: functional, organism-based
[30] = tested on: Mus musculus; assay: as §2, with “as increase” for “as decrease”, “in urea” for “in uric acid”, “at […]” for “at 20”, “day 81” for “day 127”; type: toxicity, organism-based; conditions: in vivo

Structure (SMILES)	Activity [6] [%]	Activity [7]	Activity [8] [%]	Activity [9]	Activity [10]	Activity [11]	Activity [12]	Activity [13]	Activity [14] [%]	Activity [15]	Activity [16]	Activity [17]	Activity [18]	Activity [19]	Activity [20]	Activity [21]	Activity [22]	Activity [23] [%]	Activity [24]	Activity [25]	other results
O=C(Cn1ccnc1[N+](=O)[O-])NCc1ccccc1 [BENZNIDAZOLE]	–	–	–	–	–	–	–	–	–	–	–	–	–	–	–	–	–	–	–	–	Activity [1]: Active; Activity [2]: < 10%; Activity [3]: <= 20%; Activity [4]: <= 10%; Activity [5]: > 40%
COc1ccc(C(=O)CCN2CCN(c3ccc(Cl)cc3)CC2)cc1	< 10	inactive	200	<= 10%	<= 30%	<= 30%	<= 20%	<= 20%	< 10	inactive	inactive	<= 20%	<= 30%	<= 10%	<= 10%	<= 20%	inactive	< 10	<= 30%	<= 20%	–
COc1ccc(C(=O)CCN2CCN(c3ccc([N+](=O)[O-])cc3)CC2)cc1	–	inactive	>20	–	<= 10%	–	–	–	< 10	inactive	inactive	–	<= 20%	–	–	–	inactive	< 10	<= 30%	–	Activity [26]: < 10%; Activity [27]: <= 30%; Activity [28]: < 10%; Activity [29]: Active
COc1ccc(C(=O)CCN2CCN(c3ccc(F)cc3)CC2)cc1	< 10	–	–	<= 10%	–	<= 30%	<= 10%	<= 10%	–	–	–	<= 20%	–	<= 20%	<= 10%	<= 30%	–	–	–	<= 30%	Activity [26]: < 10%; Activity [30]: <= 30%; Activity [28]: < 10%; Activity [29]: Active
